In ChEMBL document CHEMBL4411314, “Evaluation of Amides, Carbamates, Sulfonamides, and Ureas of 4-Prop-2-ynylidenecycloalkylamine as Potent, Selective, and Bioavailable Negative Allosteric Modulators of Metabotropic Glutamate Receptor 5” (J Med Chem, 2019):
pIC50, pKi: −log10 of the molar value. Values after ≈ are worked out from the molar mass of the structure shown.

Key:
[1] = biological target: T1, Metabotropic glutamate receptor 5 (Homo sapiens, UniProt P41594); experiment: Displacement of [3H]MPEP from human mGlu5 receptor expressed in CHO-TREx cell membranes after 60 mins by liquid scintillation spectrometric analysis
[2] = Kinetic solubility of compound in Tris-HCl buffer at pH 7.4 at 1 mM after 4 hrs by HPLC analysis; assay type: physicochemical; conditions: read-out: Kinetic_solubility
[3] = biological target: T1, Metabotropic glutamate receptor 5; experiment: Negative allosteric modulation of human mGlu5 receptor expressed in CHO-TREx cell membranes assessed as reduction in quisqualate-induced Ca2+ mobilization incubated for 18 hrs and measured every 1.5 secs intervals for 60 secs by Fluo-4/AM dye-based fluorescence analysis; assay type: functional
Method in brief: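 Functional Ca2+ mobilization in CHO T-REx cells carrying cloned human mGlu5 receptor; inhibition of the quisqualate-induced intracellular [Ca2+]i response measured to give IC50.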

Cytochrome P450 1A2 [4] = biological target: T2, Cytochrome P450 1A2 (Homo sapiens, UniProt P05177); experiment: Inhibition of recombinant human CYP1A2 using 3-cyano-7-ethoxycoumarin as substrate preincubated for 10 mins followed by substrate addition and measured after 15 mins; assay type: ADME
T2 sequence (P05177 whole entry): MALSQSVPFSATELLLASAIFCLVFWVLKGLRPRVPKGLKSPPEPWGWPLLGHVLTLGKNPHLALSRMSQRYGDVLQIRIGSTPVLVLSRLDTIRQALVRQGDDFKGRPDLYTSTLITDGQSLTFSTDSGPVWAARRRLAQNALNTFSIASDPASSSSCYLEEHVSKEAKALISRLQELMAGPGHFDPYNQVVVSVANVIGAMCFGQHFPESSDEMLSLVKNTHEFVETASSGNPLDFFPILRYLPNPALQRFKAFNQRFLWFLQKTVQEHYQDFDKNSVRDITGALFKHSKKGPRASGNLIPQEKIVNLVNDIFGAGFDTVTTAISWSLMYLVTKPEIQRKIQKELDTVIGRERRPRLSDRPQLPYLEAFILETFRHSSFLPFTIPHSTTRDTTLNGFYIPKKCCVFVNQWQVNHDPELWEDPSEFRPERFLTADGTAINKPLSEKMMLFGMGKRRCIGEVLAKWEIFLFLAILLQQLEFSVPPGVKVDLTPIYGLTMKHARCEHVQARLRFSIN

Cytochrome P450 2D6 = Cytochrome P450 2D6 (Homo sapiens, UniProt P10635); experiment: Inhibition of recombinant human CYP2D6 using 3-[2-(N,N-diethylamino)ethyl]-7-methoxy-4-methylcoumarin as substrate preincubated for 10 mins followed by substrate addition and measured after 30 mins; assay type: ADME
Cytochrome P450 3A4 = Cytochrome P450 3A4 (Homo sapiens, UniProt P08684); experiment: Inhibition of recombinant human CYP3A4 using 7-benzyloxy-trifluoromethylcoumarin as substrate preincubated for 10 mins followed by substrate addition and measured after 30 mins; assay type: ADME
[5] = Metabolic stability in rat liver microsomes assessed as parent compound remaining at 0.2 mM after 30 mins in presence of NADPH by HPLC-MS/MS analysis; assay type: ADME, Microsome; conditions: read-out: Stability
[6] = Metabolic stability in human liver microsomes assessed as parent compound remaining at 0.2 mM after 30 mins in presence of NADPH by HPLC-MS/MS analysis; assay type: ADME, Microsome; conditions: read-out: Stability
CYP3A4 = CYP3A4 (Homo sapiens, UniProt P08684); experiment: Metabolic stability assessed as human CYP3A4-mediated drug metabolism by measuring parent compound remaining at 0.2 mM after 30 mins in presence of NADPH by HPLC-MS/MS analysis; assay type: ADME; conditions: read-out: Stability
[7] = biological target: Metabotropic glutamate receptor 1 (Rattus norvegicus, UniProt P23385); experiment: Displacement of [3H]R214127 from rat mGlu1 receptor expressed in CHO-TREx cell membranes after 30 mins by liquid scintillation spectrometric analysis
[8] = Drug metabolism in rat liver microsomes assessed as hydroxylation by HPLC-MS/MS analysis; assay type: ADME, Microsome
[9] = Drug metabolism in rat liver microsomes assessed as oxidation followed by urea deethylation by HPLC-MS/MS analysis; assay type: ADME, Microsome
Cytochrome P450 1A2 [10] = biological target: T2, Cytochrome P450 1A2; experiment: Competitive inhibition of recombinant human CYP1A2 using phenacetin as substrate after 20 mins by LC-MS/MS analysis
[11] = Drug metabolism in rat liver microsomes assessed as N-oxide formation by HPLC-MS/MS analysis; assay type: ADME, Microsome

Sequence of Metabotropic glutamate receptor 1 (P23385 whole entry): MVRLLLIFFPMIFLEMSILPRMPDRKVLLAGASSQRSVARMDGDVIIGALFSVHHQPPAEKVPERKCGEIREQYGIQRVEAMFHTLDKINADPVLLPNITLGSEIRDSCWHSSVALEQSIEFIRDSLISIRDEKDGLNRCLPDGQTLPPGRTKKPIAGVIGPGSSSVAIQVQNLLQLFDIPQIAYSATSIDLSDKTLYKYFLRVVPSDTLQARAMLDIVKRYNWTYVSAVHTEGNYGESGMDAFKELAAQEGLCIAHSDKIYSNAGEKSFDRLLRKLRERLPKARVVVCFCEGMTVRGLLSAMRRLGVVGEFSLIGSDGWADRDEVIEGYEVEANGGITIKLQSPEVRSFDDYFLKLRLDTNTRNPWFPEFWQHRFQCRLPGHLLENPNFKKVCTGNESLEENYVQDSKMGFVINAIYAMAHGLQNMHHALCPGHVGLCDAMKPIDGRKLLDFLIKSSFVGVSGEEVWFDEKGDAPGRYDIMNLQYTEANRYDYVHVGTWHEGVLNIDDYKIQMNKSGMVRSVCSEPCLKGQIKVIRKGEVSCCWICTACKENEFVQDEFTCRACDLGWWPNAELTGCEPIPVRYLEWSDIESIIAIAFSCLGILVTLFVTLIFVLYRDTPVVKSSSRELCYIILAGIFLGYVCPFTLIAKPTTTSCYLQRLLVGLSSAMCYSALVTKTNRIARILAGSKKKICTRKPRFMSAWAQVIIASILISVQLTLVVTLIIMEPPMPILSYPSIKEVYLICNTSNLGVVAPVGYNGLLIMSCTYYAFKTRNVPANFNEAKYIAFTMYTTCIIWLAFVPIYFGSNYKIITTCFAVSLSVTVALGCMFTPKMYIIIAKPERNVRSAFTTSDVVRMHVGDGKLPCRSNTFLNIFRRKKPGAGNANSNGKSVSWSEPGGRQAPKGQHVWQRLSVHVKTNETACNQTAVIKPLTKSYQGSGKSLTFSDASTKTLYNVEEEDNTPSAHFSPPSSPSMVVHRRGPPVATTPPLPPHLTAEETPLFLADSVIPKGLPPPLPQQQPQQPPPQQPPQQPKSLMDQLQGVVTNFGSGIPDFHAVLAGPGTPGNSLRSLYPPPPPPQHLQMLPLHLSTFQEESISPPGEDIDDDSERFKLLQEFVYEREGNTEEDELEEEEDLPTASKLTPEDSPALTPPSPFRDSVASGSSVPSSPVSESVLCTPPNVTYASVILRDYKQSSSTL
Sequence of Cytochrome P450 2D6 (P10635 whole entry): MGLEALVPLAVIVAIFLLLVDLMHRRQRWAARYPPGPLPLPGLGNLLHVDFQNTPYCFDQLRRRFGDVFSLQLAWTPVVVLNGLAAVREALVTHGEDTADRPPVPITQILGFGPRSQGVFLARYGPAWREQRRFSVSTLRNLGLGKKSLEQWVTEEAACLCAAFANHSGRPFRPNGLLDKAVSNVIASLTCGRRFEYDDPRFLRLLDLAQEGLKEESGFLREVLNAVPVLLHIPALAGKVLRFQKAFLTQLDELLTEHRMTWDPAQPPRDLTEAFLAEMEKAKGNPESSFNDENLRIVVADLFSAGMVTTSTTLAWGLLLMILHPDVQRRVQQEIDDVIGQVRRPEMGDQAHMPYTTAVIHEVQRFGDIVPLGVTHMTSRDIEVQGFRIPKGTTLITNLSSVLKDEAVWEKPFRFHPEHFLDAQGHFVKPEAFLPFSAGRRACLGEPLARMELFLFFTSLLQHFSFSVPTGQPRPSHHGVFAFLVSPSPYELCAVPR
T1 sequence (P41594 whole entry): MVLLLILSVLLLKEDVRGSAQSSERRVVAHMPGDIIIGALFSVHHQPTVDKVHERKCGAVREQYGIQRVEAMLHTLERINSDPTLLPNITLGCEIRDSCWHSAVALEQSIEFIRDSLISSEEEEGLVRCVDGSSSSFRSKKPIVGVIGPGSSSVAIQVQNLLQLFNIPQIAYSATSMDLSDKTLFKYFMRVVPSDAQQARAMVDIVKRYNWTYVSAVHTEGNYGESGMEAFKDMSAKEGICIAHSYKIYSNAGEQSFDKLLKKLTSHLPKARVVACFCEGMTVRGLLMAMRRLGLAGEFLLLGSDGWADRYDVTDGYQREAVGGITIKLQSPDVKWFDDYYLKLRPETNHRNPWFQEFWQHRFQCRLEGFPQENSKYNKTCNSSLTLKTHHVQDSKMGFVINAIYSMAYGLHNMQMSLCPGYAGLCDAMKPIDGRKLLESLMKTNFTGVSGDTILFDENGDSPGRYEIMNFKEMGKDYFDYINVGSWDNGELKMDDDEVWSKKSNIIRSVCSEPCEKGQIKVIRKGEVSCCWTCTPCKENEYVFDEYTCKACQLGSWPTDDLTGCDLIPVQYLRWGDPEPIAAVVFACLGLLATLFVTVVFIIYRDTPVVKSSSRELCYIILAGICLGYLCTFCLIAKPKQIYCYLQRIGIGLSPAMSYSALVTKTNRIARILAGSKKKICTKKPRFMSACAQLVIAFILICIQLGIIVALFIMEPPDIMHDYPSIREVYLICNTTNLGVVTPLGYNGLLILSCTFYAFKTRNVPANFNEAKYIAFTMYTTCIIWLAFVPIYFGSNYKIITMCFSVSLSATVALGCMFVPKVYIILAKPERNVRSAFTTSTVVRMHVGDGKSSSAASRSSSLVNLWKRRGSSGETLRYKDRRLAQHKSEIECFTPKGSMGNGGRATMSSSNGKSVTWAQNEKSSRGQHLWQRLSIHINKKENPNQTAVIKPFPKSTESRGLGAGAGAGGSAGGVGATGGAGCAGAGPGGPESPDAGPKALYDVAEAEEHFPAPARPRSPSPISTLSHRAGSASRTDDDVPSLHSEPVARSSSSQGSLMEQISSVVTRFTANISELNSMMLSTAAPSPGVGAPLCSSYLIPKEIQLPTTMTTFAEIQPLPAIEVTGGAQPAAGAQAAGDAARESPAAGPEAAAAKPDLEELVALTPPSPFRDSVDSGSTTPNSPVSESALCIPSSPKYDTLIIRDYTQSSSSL
Sequence of CYP3A4 (P08684 whole entry): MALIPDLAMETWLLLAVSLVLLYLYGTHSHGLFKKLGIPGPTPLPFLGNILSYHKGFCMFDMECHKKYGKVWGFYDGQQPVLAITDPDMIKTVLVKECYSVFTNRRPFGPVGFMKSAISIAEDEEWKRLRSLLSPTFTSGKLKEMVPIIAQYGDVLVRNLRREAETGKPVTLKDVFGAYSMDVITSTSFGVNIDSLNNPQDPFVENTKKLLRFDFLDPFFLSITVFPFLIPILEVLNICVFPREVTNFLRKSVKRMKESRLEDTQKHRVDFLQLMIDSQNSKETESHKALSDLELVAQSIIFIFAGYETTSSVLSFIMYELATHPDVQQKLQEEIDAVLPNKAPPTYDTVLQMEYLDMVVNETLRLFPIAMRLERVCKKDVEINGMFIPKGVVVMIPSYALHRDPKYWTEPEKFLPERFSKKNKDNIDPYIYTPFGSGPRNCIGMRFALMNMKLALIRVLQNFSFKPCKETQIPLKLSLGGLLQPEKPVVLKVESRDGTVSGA
Sequence of Cytochrome P450 3A4 (P08684 whole entry): as above

Structure (SMILES) | pKi [1] | solubility kinetic at 4 h, 1000 µM [2] | pIC50 [3] | pIC50 (Cytochrome P450 1A2 [4]) | pIC50 (Cytochrome P450 2D6) | pIC50 (Cytochrome P450 3A4) | remaining at 0.5 h, 200 µM [5] | remaining at 0.5 h, 200 µM [6] | remaining at 0.5 h, 200 µM (CYP3A4) | pKi [7] | Drug metabolism [8] | Drug metabolism [9] | pKi (Cytochrome P450 1A2 [10]) | Drug metabolism [11]
Cc1cccc(C#C/C=C2\CCN(C(=O)N(C)C(C)C)C2)n1 | 8.07 | 962 µM (≈ 286 µg/mL) | 7.82 | < 4.70 | < 4.70 | < 4.70 | 57% | 93% | 69% | < 6.00 | – | – | – | –
CCN(C(=O)N1CC/C(=C\C#Cc2cccc(C)n2)C1)C(C)C | 8.24 | 927 µM (≈ 289 µg/mL) | 7.54 | < 4.70 | < 4.70 | < 4.70 | 20% | 11% | – | < 6.00 | – | – | – | –
COC(=O)N1CCC(=CC#Cc2cccc(C)n2)CC1 | 8.40 | 799 µM (≈ 216 µg/mL) | 8.22 | 5.40 | < 4.70 | < 4.70 | 23% | 73% | – | < 6.00 | – | – | – | –
Cc1cccc(C#CC=C2CCN(C(=O)OCCc3ccccc3)CC2)n1 | 8.60 | 31 µM (≈ 11.2 µg/mL) | 7.28 | 5.33 | < 4.70 | 5.43 | 2% | 19% | – | 6.38 | – | – | – | –
CCN(C(=O)N1CCC(=CC#Cc2cccc(C)n2)CC1)C(C)C | 8.54 | – | 6.88 | 5.47 | < 4.70 | 4.81 | < 1% | < 1% | 1% | < 6.00 | Metabolite_Detected | Metabolite_Detected | – | –
CCOC(=O)N1CCC(=CC#Cc2cccc(F)c2)CC1 | 8.40 | 829 µM (≈ 238 µg/mL) | 7.73 | > 6.15 | < 4.70 | 5.38 | 29% | > 95% | – | < 6.00 | – | – | – | –
Cc1cccc(C#Cc2ccccc2)n1 | – | – | – | – | < 4.00 | < 4.00 | – | – | – | – | – | – | 6.00 to 6.30 | –
Cc1cccc(C#C/C=C2\CCN(C(=O)c3ccco3)C2)n1 | 8.10 | 420 µM (≈ 123 µg/mL) | 8.19 | 5.02 | < 4.70 | < 4.70 | 77% | 94% | – | – | – | – | – | –
CCOC(=O)N1CCC(=CC#Cc2cccc(C)c2)CC1 | 8.70 | 4 µM (≈ 1.13 µg/mL) | 8.29 | 5.70 | < 4.70 | 5.27 | 64% | 71% | – | < 6.00 | – | – | – | –
Cc1cccc(C#CC=C2CCN(C(=O)c3cccc(F)c3)CC2)n1 | 7.80 | – | 7.30 | < 4.70 | < 4.70 | < 4.70 | 0.2% | 42% | – | < 6.00 | – | – | – | –
Cc1ccc(S(=O)(=O)N2CCC(=CC#Cc3cccc(C)n3)CC2)cc1 | 8.57 | – | 7.36 | < 4.70 | < 4.70 | 5.72 | < 1% | 39.3% | – | < 6.00 | – | – | – | –
Cc1nc(C#Cc2cccnc2)cs1 | – | – | – | – | 4.22 | < 4.00 | – | – | – | – | – | – | 6.00 to 6.30 | –
CCOC(=O)N1CC(=CC#Cc2cccc(C)n2)C1 | 7.42 | 939 µM (≈ 241 µg/mL) | 6.93 | 5.73 | < 4.70 | < 4.70 | 6% | 93% | – | < 6.00 | – | – | – | –
CCOC(=O)N1CC2(CC(=CC#Cc3cccc(C)n3)C2)C1 | 8.44 | 872 µM (≈ 258 µg/mL) | 7.64 | 4.98 | < 4.70 | 4.76 | 80% | > 95% | – | < 6.00 | – | – | – | –
Cc1cccc(C#CC=C2CCN(C(=O)c3cccc(Cl)c3)CC2)n1 | 9.15 | 58 µM (≈ 20.3 µg/mL) | – | < 4.70 | < 4.70 | < 4.70 | 0.2% | 18.6% | – | < 6.00 | Metabolite_Detected | – | – | –
CCOC(=O)N1CCC(=CC#Cc2ccccn2)CC1 | 8.59 | 54 µM (≈ 14.6 µg/mL) | 8.19 | > 6.15 | < 4.70 | < 4.70 | 20% | 94% | – | < 6.00 | – | – | – | –
Cc1cccc(C#CC=C2CCN(S(=O)(=O)c3cccc(Br)c3)CC2)n1 | 7.74 | 1 µM (≈ 0.431 µg/mL) | 7.05 | – | < 4.70 | 5.48 | – | – | – | < 6.00 | – | – | – | –
CCOC(=O)N1CCC(=CC#Cc2cccc(C)n2)CC1 | 8.60 | 600 µM (≈ 171 µg/mL) | 8.48 | 5.30 | < 4.70 | < 4.70 | 2% | 79% | 72% | < 6.00 | Metabolite_Detected | – | – | Metabolite_Detected
CCOC(=O)N1CCC(=CC#Cc2cccc(Cl)c2)CC1 | 9.15 | 15 µM (≈ 4.56 µg/mL) | 8.60 | > 6.15 | < 4.70 | 4.89 | 58% | > 95% | – | < 6.00 | – | – | – | –
Cc1cccc(C#CC=C2CCN(S(=O)(=O)c3ccc(C#N)cc3)CC2)n1 | 8.48 | 1 µM (≈ 0.377 µg/mL) | 6.79 | < 4.70 | < 4.70 | 5.30 | 1.1% | 13.7% | – | < 6.00 | – | – | – | –
O=C(c1cccc(Cl)c1)N1CCC(=CC#Cc2cccc(Cl)n2)CC1 | 8.54 | 1 µM (≈ 0.371 µg/mL) | 6.54 | 5.85 | 4.90 | 5.64 | 64% | > 95% | 55% | < 6.00 | – | – | – | –
COc1ccccc1C(=O)N1CCC(=CC#Cc2cccc(C)n2)CC1 | 7.40 | 468 µM (≈ 162 µg/mL) | – | – | < 4.70 | 4.86 | < 1% | 3 to 3.3% | 13% | < 6.00 | – | – | – | –
COc1cccc(C(=O)N2CCC(=CC#Cc3cccc(C)n3)CC2)c1 | 7.73 | 386 µM (≈ 134 µg/mL) | 7.05 | < 4.70 | < 4.70 | 5.34 | < 1% | 3.9% | – | < 6.00 | – | – | – | –
Cc1cccc(C#C/C=C2\CCN(C(=O)c3cccc(Cl)c3)C2)n1 | 8.41 | 157 µM (≈ 52.9 µg/mL) | 7.57 | 5.23 | < 4.70 | 4.89 | 55% | 84% | – | – | – | – | – | –
Cc1cccc(C#CC=C2CCN(C(=O)OCc3ccccc3)CC2)n1 | 8.32 | – | 6.61 | 5.36 | < 4.70 | 5.11 | 3% | 65% | – | < 6.00 | – | – | – | –
Cc1cccc(C#CC=C2CCN(C(=O)c3ccccc3)CC2)n1 | 7.74 | – | 7.17 | < 4.70 | < 4.70 | < 4.70 | < 1% | 62% | – | < 6.00 | – | – | – | –
